Source: PubChem
Rows were chosen to be rich in hits. Some 2.7% of all compounds tested hit in one or more screens of this group.
OXTR ag: activates the human oxytocin receptor | hit rate 0.32% among 320,000 | CHO-OTR cells, Fluo-8 calcium fluorescence; normalized: DMSO 0%, oxytocin 100% | P30559 | activation, % at 3 µM;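 active = activation above the mean of all tested compounds plus 3 SD, cutoff set per screening run, cut at about 20% in these data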;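 note: peak over basal fluorescence ratio from a 100 s FLIPR kinetic read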
OX1R antag-1: blocks the human orexin 1 receptor; O43613; CHO/OX1R cells, Fluo-8 calcium fluorescence, orexin A; inhibition, % at 5 µM; hit rate 0.43% among 330,000; AID 434989;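 active = inhibition above its plate's threshold, mean inhibition of all tested compounds on the plate plus 3 SD, cut at about 37% in these data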;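 note: 0% = orexin A challenge wells and 100% = SB-334867-A antagonist wells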
OXTR potentiator: potentiates the human oxytocin receptor response; CHO-OTR cells, Fluo-8 calcium fluorescence, potentiator mode; 0% = oxytocin EC15, 100% = EC100; activation, % at 3 µM; AID 2445; P30559; hit rate 0.061% among 320,000;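 active = activation above that plate's cutoff, the mean activation of tested compounds plus 3 SD, cut at about 6.6% in these data, passing the limit was not always enough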;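 note: 100% uses oxytocin at 75 nM as the full agonist control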
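System: human OTR in CHO cells / Also added: sub-maximal oxytocin, roughly EC15 / Control set: EC15 oxytocin low, 75 nM oxytocin high / Schedule: 6 min compound pre-incubation at room temperature, 100 s kinetic read / Compound: single-point 3.0 µM / Replication: singlicate / Technique: Fluo-8 calcium dye fluorescence / Read-out basis: % activation of max/min ratio relative to oxytocin controls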
CHO parental Ca: signal in parental CHO cells, OX1R antagonist counter-screen; parental CHO-K1, ATP-induced calcium, Fluo-8 fluorescence; inhibition, % at 5.6 µM; hit rate 0.63% among 330,000;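 active = inhibition above that plate's mean sample inhibition plus 3 SD, cut at about 26% in these data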;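 note: 0% = ATP-challenged DMSO wells and 100% = DMSO wells without ATP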
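material = parental CHO cells | also added = ATP as calcium-mobilizing challenge | dosing = single point at 5.6 µM | detection = intracellular calcium via Fluo-8 no-wash fluorescent dye | read-out = % inhibition | benchmarks = low control ATP plus DMSO, high control DMSO only | repeats = one well per compound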
OX1R antag-2: blocks the human orexin 1 receptor; O43613; OX1R-expressing cells, FRET antagonist read-out; inhibition, % at 6.6 µM; hit rate 1.8% among 330,000; AID 485270; in the data active = inhibition mostly above about 38%, no sharp cut-off; inactive = mostly below about 40%;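 note: 0% = agonist challenge alone and 100% = reference antagonist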
V1aR counter: counter-screen for oxytocin receptor agonists: human V1a receptor agonists. P37288. CHO-V1R cells, Fluo-8 calcium fluorescence, agonist mode; 0% DMSO, 100% 3 nM vasopressin. activation, % at 3 µM. hit rate 0.25% among 320,000;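 active = activation above the mean activation of all tested compounds plus 3 SD, per screening run, cut at about 20% in these data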;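 note: signal is peak over basal fluorescence ratio across a 100 second FLIPR read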
Target sequence (P37288 whole entry, looked up): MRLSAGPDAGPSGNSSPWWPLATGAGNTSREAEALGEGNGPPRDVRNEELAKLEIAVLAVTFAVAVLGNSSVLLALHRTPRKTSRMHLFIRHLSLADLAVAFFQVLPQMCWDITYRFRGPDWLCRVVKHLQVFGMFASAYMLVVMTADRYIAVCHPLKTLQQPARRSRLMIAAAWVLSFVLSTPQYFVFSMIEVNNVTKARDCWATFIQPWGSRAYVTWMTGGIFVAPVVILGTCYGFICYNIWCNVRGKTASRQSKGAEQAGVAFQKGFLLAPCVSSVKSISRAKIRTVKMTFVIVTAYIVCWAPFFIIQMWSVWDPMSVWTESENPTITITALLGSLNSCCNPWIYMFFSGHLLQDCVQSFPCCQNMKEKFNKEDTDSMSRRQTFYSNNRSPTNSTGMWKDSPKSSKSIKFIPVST
V1aR agonist cf: confirmation of human vasopressin V1a receptor agonists; CHO-V1R cells, Fluo-8 calcium fluorescence, agonist; AID 434964; shares compounds with V1aR counter; hit rate 20% among 180; activation, % at 3 µM;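 active = average activation exceeds primary screen hit cutoff, cut at about 21% in these data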;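 note: peak over basal fluorescence ratio during a 100 s FLIPR read; 0% = DMSO only wells and 100% = 3 nM vasopressin wells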
OXTR counter: counter-screen for V1a receptor agonists: oxytocin receptor agonists | shares compounds with V1aR counter | CHO-OTR cells, Fluo-8 calcium fluorescence, agonist | activation, % at 3 µM | hit rate 10% among 180 | AID 434969;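 active = mean activation over three repeats above the cutoff from the earlier oxytocin receptor agonist screen, cut at about 20% in these data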;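 note: peak over minimum fluorescence ratio within a 100 second FLIPR read; 0% = DMSO only wells and 100% = oxytocin high control wells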
OX1R Ca confirm: confirmation of human orexin 1 receptor antagonists; shares compounds with OX1R antag-1; CHO/OX1R cells, orexin A calcium Fluo-8 fluorescence; inhibition, % at 5 µM; hit rate 38% among 1,100; AID 492963; in the data active = inhibition above about 29%;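 note: 0% = agonist challenge alone and 100% = reference antagonist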
CHO Ca triplic: signal in parental CHO cells, OX1R antagonist counter-screen | inhibition, % at 5.6 µM | parental CHO-K1, ATP-induced calcium, Fluo-8 fluorescence | hit rate 9.3% among 1,100 | shares compounds with OX1R antag-1;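 active = inhibition above a per-plate limit, the mean inhibition of that plate's test compounds plus 3 SD, cut at about 25% in these data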;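 note: 0% = ATP challenge with DMSO and 100% = DMSO without ATP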
* hit, by the source's call; . = not tested or not shown.

SMILES | OXTR ag | OX1R antag-1 | OXTR potentiator | CHO parental Ca | OX1R antag-2 | V1aR counter | V1aR agonist cf | OXTR counter | others
COc1cccc(C(=O)Nc2cccc(-c3nnc(-c4ccccc4)o3)c2)c1 | 0 | 44 | -13 | 2 | 14 | 2 | . | . | OX1R Ca confirm=0;CHO Ca triplic=-13
CC(Oc1ccc2c3c(c(=O)oc2c1)CCCC3)C(=O)NCc1ccccn1 (configuration not stated) | 1 | 54* | -1 | -26 | 20 | 2 | . | . | OX1R Ca confirm=-11;CHO Ca triplic=-14
C=CCSc1nnc(-c2cc3c(s2)-c2ccccc2CC3)o1 | 2 | 34 | -19 | 0 | 55 | 2 | . | . | OX1R Ca confirm=-1;CHO Ca triplic=-6
CCc1cc(S(=O)(=O)N2CCN(C(=O)c3ccco3)CC2)ccc1OC | -1 | -22 | -13 | -21 | 26 | 1 | . | .
O=C(c1ccco1)N1CCN(C(=O)c2[nH]ncc2[N+](=O)[O-])CC1 | 0 | 0 | -3 | 2 | 19 | 2 | . | .
COc1cccc(C(=O)Oc2cc(N)n(S(=O)(=O)c3ccc(C)cc3)n2)c1OC | 7 | -19 | -17 | -26 | 44 | 28* | 8 | 8
CC1=C/C(=C(\c2cc(C)c(O)c(Br)c2)c2ccccc2S(=O)(=O)O)C=C(Br)C1=O | 0 | 2 | -2 | -1 | 49 | -1 | . | .
O=[N+]([O-])c1ccc2c(c1)C(O)n1nc(-c3ccc(Cl)cc3Cl)nc1S2 (configuration not stated) | 0 | -9 | -4 | -9 | 16 | 1 | . | .
N#C/C(=C\c1c(Oc2ccccc2Cl)nc2ccccn2c1=O)C(=O)NC1CCS(=O)(=O)C1 (configuration not stated) | 1 | -1 | -2 | -5 | 21 | 1 | . | .
N#Cc1cccc(NC(=O)CSc2ccc3c4c(cccc24)C(=O)c2ccccc2-3)c1 | 14 | 75* | -11 | 59* | 62 | 41* | 107* | 84*
Cc1ccc(N2CC(C(=O)N3CCN(Cc4ccc5c(c4)OCO5)CC3)CC2=O)cc1 (configuration not stated) | 2 | -29 | 3 | -15 | 20 | 1 | . | .
COc1ccccc1N1C(=O)c2cccc3c(N(C)CCO)ccc(c23)C1=O | 18 | 4 | -10 | 8 | 4 | 31* | 18 | 11
COc1ccc(NC(=O)CSc2nc3nc(C)cc(C)c3c(=O)[nH]2)cc1 | -1 | -22 | 6 | -16 | 21 | 23* | 0 | -1
CCCCC1(C)NC(=O)N(CC(=O)N2CCc3ccccc32)C1=O (configuration not stated) | 2 | -42 | -5 | -10 | -3 | -1 | . | .
COc1ccc(NC(=O)CN2C(=O)/C(=C3\SC(=S)N(C4CCS(=O)(=O)C4)C3=O)c3ccccc32)cc1 (configuration not stated) | -2 | -12 | -1 | -7 | 8 | 22* | 0 | 0
COC(=O)C(NC(=O)c1ccccc1Cl)(Nc1ncc(S(=O)(=O)c2ccc([N+](=O)[O-])cc2)s1)C(F)(F)F (configuration not stated) | 19 | 20 | -15 | 2 | 17 | 28* | 14 | 16
CCCCCc1ccc(OCCCC[n+]2ccc(C)cc2)c(CCCCC)c1 | 10 | 40* | -26 | 21 | 14 | 22* | 13 | 17 | OX1R Ca confirm=16;CHO Ca triplic=11
Cc1ccc(/C=N/NC(=O)c2cc3c(s2)CCCC3)o1 | -2 | -6 | -4 | -21 | 25 | 0 | . | .
COc1ccc(N(CC(=O)N2CCN(c3cccc(C)c3)C(C)C2)S(=O)(=O)c2c(C)n[nH]c2C)cc1 (configuration not stated) | 0 | -17 | -14 | -27 | 25 | 23* | 0 | -1
COc1ccc(S(=O)(=O)N/N=C\c2ccc([N+](=O)[O-])o2)c(OC)c1 | 1 | 6 | -10 | 0 | 18 | 0 | . | .
O=C(c1cccs1)c1c[nH]cc1-c1ccccc1 | 0 | -13 | -1 | 7 | 33 | -1 | . | .
CCOC(=O)c1cn(CC(=O)Nc2ccc(OC)cc2OC)nn1 | 1 | -21 | 0 | -2 | 2 | 1 | . | .
Cc1c(NC(=O)CSc2ccccc2C(=O)Nc2cccnc2)c(=O)n(-c2ccccc2)n1C | 0 | -5 | 1 | -7 | 2 | 31* | -1 | -1
O=S(=O)(NC1CCSc2ccccc21)c1ccc(Cl)nc1 (configuration not stated) | 0 | 52* | -4 | -7 | 18 | 1 | . | . | OX1R Ca confirm=7;CHO Ca triplic=-13
COc1ccc(-c2ccc(/C=C3\C(=O)N(c4ccccc4)N=C3c3ccccc3)o2)c([N+](=O)[O-])c1 | 1 | -1 | -1 | -4 | 18 | 1 | . | .
SMILES | OXTR ag | OX1R antag-1 | OXTR potentiator | CHO parental Ca | OX1R antag-2 | V1aR counter | V1aR agonist cf | OXTR counter | others
COC(=O)c1c(-c2ccc(N(C)C)cc2)sc2ccc(OC)cc12 | -1 | 65* | -4 | -19 | 30 | 1 | . | . | OX1R Ca confirm=16;CHO Ca triplic=-7
CC(=O)N1CCN(S(=O)(=O)c2cccc(C(=O)NCc3ccc(F)cc3)c2)CC1 | 0 | -10 | -4 | -22 | 15 | 0 | . | .
C[C@@H](C(=O)Nc1ccc2ccccc2c1)[C@@H]1C[C@@]1(C)[C@@H](NC(=O)c1cnccn1)c1ccccc1 | -1 | -16 | -11 | -20 | 12 | -1 | . | .
COC(=O)c1ccccc1NC(=O)C(C)n1nc(C)c2c(C)n(-c3ccccc3)nc2c1=O (configuration not stated) | 1 | -41 | -10 | -28 | 9 | 23* | 0 | -1
COc1ccc(/C=C2\C(=O)NC(=S)N2C(=O)c2ccc(F)cc2)cc1 | 20* | 42 | -9 | 23 | 28 | 22* | . | . | OX1R Ca confirm=20;CHO Ca triplic=24
CC(NCC(=O)Nc1cc(S(=O)(=O)N2CCOCC2)ccc1N1CCOCC1)c1ccco1 (configuration not stated) | 0 | 10 | -3 | -20 | 0 | 0 | . | .
S=C(NCc1cccnc1)Nc1cccc2ccccc12 | -1 | 33 | -3 | -7 | 13 | 1 | . | . | OX1R Ca confirm=-1;CHO Ca triplic=-5
O=C1c2ccccc2C(=O)N1CCC#Cc1ccc2cc(CCCO)oc(=O)c2c1 | 15 | 44 | -11 | 3 | 8 | 26* | 9 | 8
